Assay results: ChEMBL document CHEMBL4354848, “Molecular Design and Synthesis of Ivermectin Hybrids Targeting Hepatic and Erythrocytic Stages of Plasmodium Parasites” (J Med Chem, 2020)
Active and inactive are the calls of the source. No cut-off for these calls is given here.

Assays:
Huh-7 = test: Cytotoxicity against human HuH7 cells infected with luciferase expressing Plasmodium berghei sporozoites assessed as reduction in cell viability preincubated for 1 hr followed by parasite infection and measured after 48 hrs by alamar blue assay; type: cell-based; conditions: huh-7, 46 h, in the assay text read “46 hrs” for “48 hrs”
Method in brief: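 Huh7 cells were pre-treated for 1 h with serial dilutions from 10 mM DMSO stocks, then infected with luciferase-expressing P. berghei sporozoites and spun at 1800 xg for 5 min. Cultures were kept at 37 °C, 5% CO2. Viability was read by Alamar Blue added at 46 h post infection, following the manufacturer's instructions.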

Plasmodium berghei [1] = test: Antiplasmodial activity against luciferase expressing Plasmodium berghei sporozoites infected in human HuH7 cells assessed as reduction in parasite load at 1 to 10 uM preincubated for 1 hr followed by parasite infection and measured after 46 hrs by bioluminescence assay; type: functional, organism-based
Method in brief: (§1)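 Huh7 hepatoma cells seeded at 1x10^4/well, left overnight at 37 °C, 5% CO2. Serial dilutions from 10 mM DMSO stocks in medium with gentamicin and amphotericin B added 1 h before 1x10^4 firefly luciferase-expressing P. berghei sporozoites from An. stephensi salivary glands. Spin 1800 xg for 5 min, then culture. Parasite load read by bioluminescence. DMSO and atovaquone as controls. IC50 from nonlinear regression of normalized curves.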

Anopheles stephensi = test: Insecticidal activity against compound treated Balb/c mouse blood fed Anopheles stephensi assessed as effect on mosquito survival at 1 mg/kg, po administered via gavage 24 hrs prior to blood feed for 20 mins under dark condition and measured daily up to 14 days post blood feed; type: functional, organism-based
Method in brief: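 Balb/c mice (6-8 weeks) received a single oral dose of 1 mg/kg as a suspension in sunflower oil. Controls got DMSO in sunflower oil. At 24 h, ~30 mosquitoes per mouse fed for ~20 min in the dark. Blood ingestion was confirmed visually, and survival was scored daily up to 14 days.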

Plasmodium falciparum [2] = test: Potency index, ratio of ivermectin IC50 to test compound IC50 for antiplasmodial activity against chloroquine-sensitive ring-stage synchronized cultures of Plasmodium falciparum NF54; type: functional
Plasmodium falciparum [3] = test: Antiplasmodial activity against chloroquine-sensitive ring-stage synchronized cultures of Plasmodium falciparum NF54 incubated for 48 hrs by SYBR green I dye based flow cytometry; type: functional, organism-based
Method in brief: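 Ring-stage synchronized PfNF54 cultures (2.5% hematocrit, ~1% parasitemia) exposed to compounds or DMSO vehicle for 48 h at 37 °C under 5% CO2/5% O2. Stocks in DMSO diluted in RPMI 1640-based medium with Albumax, HEPES, hypoxanthine. ~800 000 cells stained with SYBR green I for 20 min in the dark; ~100,000 events counted by flow cytometry. Triplicates, at least three experiments.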

Plasmodium berghei [4] = test: Antiplasmodial activity against luciferase expressing Plasmodium berghei sporozoites infected in human HuH7 cells assessed as reduction in parasite load preincubated for 1 hr followed by parasite infection and measured after 46 hrs by bioluminescence assay; type: functional, organism-based; method in brief: as §1
Plasmodium berghei [5] = test: Potency index, ratio of ivermectin IC50 to test compound IC50 for antiplasmodial activity against luciferase expressing Plasmodium berghei sporozoites infected in human HuH7 cells; type: functional
[6] = Plasmodium falciparum, NF54, 48 h, read-out: IC50

Compound	Activity (Huh-7)	Activity (Plasmodium berghei [1])	Activity (Anopheles stephensi)	Ratio IC50 (Plasmodium falciparum [2])	IC50 (Plasmodium falciparum [3]; [6]) [µM]	IC50 (Plasmodium berghei [4]; Plasmodium berghei, Huh-7) [µM]	Ratio IC50 (Plasmodium berghei [5])	IC50 (Plasmodium falciparum [3]; read-out: IC50) [µM]	IC50 (Plasmodium berghei [4]) [µM]	IC50 (Plasmodium falciparum [3])
CC[C@H](C)[C@H]1O[C@]2(CC[C@@H]1C)C[C@@H]1C[C@@H](C/C=C(\C)[C@@H](OC(=O)Cn3cc(COc4nc(C)c(C(=O)OC(C)C)c(-c5cccc([N+](=O)[O-])c5)n4)nn3)[C@@H](C)/C=C/C=C3\CO[C@@H]4[C@H](O[Si](C)(C)C(C)(C)C)C(C)=C[C@@H](C(=O)O1)[C@]34O)O2	Non-Toxic	inactive	–	–	–	–	–	–	–	–
IVERMECTIN [listing 1 of 2 here]	–	–	Active	–	–	–	–	–	–	–
CCOC(=O)c1c(C)nc(OCc2cn(CC(=O)O[C@@H]3/C(C)=C/C[C@@H]4C[C@@H](C[C@]5(CC[C@H](C)[C@@H]([C@@H](C)CC)O5)O4)OC(=O)[C@@H]4C=C(C)[C@@H](O)[C@H]5OC/C(=C\C=C\[C@@H]3C)[C@]54O)nn2)nc1-c1ccccc1	Non-Toxic	Active	–	11	0.111	0.99	–	–	–	–
CC[C@H](C)[C@H]1O[C@]2(CC[C@@H]1C)C[C@@H]1C[C@@H](C/C=C(\C)[C@@H](OC(=O)Cn3cc(COc4nc(C)c(C(=O)OC(C)C)c(-c5cccc([N+](=O)[O-])c5)n4)nn3)[C@@H](C)/C=C/C=C3\CO[C@@H]4[C@H](O)C(C)=C[C@@H](C(=O)O1)[C@]34O)O2	Non-Toxic	Active	–	3	0.161	0.911	–	–	–	–
O=C1C(O)=C([C@H]2CC[C@H](c3ccc(Cl)cc3)CC2)C(=O)c2ccccc21 [ATOVAQUONE]	–	–	–	–	–	0.0007	–	–	–	–
CCOC(=O)c1c(C)nc(OCc2cn(CC(=O)O[C@@H]3/C(C)=C/C[C@@H]4C[C@@H](C[C@]5(CC[C@H](C)[C@@H]([C@@H](C)CC)O5)O4)OC(=O)[C@@H]4C=C(C)[C@@H](O)[C@H]5OC/C(=C\C=C\[C@@H]3C)[C@]54O)nn2)nc1-c1cc(OC)c(OC)cc1[N+](=O)[O-]	Non-Toxic	Active	inactive	5	0.0502	0.503	3	–	–	–
IVERMECTIN [listing 2 of 2 here]	–	–	–	–	–	–	–	0.52	1.64	–
CC[C@H](C)[C@H]1O[C@]2(CC[C@@H]1C)C[C@@H]1C[C@@H](C/C=C(\C)[C@@H](O)[C@@H](C)/C=C/C=C3\CO[C@@H]4[C@H](O)C(C)=C[C@@H](C(=O)O1)[C@]34O)O2 [IVM AGLYCONE]	Non-Toxic	Active	inactive	–	–	4.56	–	–	–	Not Active
